This note sets out measurements from ChEMBL document CHEMBL2203151, “Cytotoxic alkaloids from the whole plants of Zephyranthes candida” (J Nat Prod, 2012).

Assay [1] concerns HT-29. In words: Cytotoxicity against human HT-29 cells after 48 hrs by MTT assay. The class given is functional, cell-based. Particulars: HT-29, 48 h. A general note: Tetrazolium assays rely on reduction of a dye to a coloured formazan, in cell work by metabolically active cells.
Assay [2] deals with A549. Nature of the assay: Cytotoxicity against human A549 cells after 48 hrs by MTT assay. The class given is functional, cell-based. Particulars: A549, 48 h.
The test system of assay [3] is HepG2. In words: Cytotoxicity against human HepG2 cells after 48 hrs by MTT assay. The class given is functional, cell-based. Particulars: HepG2, 48 h.
In assay [4] the test system is K562. In words: Cytotoxicity against human K562 cells after 48 hrs by MTT assay. The class given is functional, cell-based. Particulars: K562, 48 h.
The test system of the next assay is HL-60. In words: Cytotoxicity against human HL60 cells after 48 hrs by MTT assay. The class given is functional, cell-based. Particulars: HL-60, 48 h.
Assay [5] is described as follows: Cytotoxicity against human BEAS2B cells after 48 hrs by MTT assay. The class given is cell-based. The note with it: BEAS-2B. The essentials:
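Beas-2B immortalized, non-cancerous bronchial epithelial cells grown in RPMI-1640 or DMEM with 10% FBS, 5% CO2, 37°C. Cells were seeded and allowed to adhere 12 h before compound addition, then exposed for 48 h. DMSO negative and cisplatin positive controls were included. Viability was measured by MTT absorbance at 595 nm, and IC50 was calculated by the Reed–Muench method.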

For assay [6], the system named is HT-29. Nature of the assay: Selectivity index, ratio of IC50 for human BEAS2B cells to IC50 for human HT-29 cells. The class given is functional.
Assay [7] concerns HepG2. Nature of the assay: Selectivity index, ratio of IC50 for human BEAS2B cells to IC50 for human HepG2 cells. The class given is functional.
Assay [8] relates to A549. Nature of the assay: Selectivity index, ratio of IC50 for human BEAS2B cells to IC50 for human A549 cells. The class given is functional.
Assay [9] deals with K562. Nature of the assay: Selectivity index, ratio of IC50 for human BEAS2B cells to IC50 for human K562 cells. The class given is functional.
Assay [10] can be described thus: Selectivity index, ratio of IC50 for human BEAS2B cells to IC50 for human HL60 cells. The class given is functional.

For orientation: IC50 means the midpoint of a concentration-inhibition curve.

SMILES strings stand for the structures.

For `CO[C@@H]1C=C[C@@]23c4cc5c(cc4C(=O)O[C@H]2CN(C)[C@H]3C1)OCO5`, the IC50 with HT-29 [1], in the assay on A549 [2], in the assay on HepG2 [3], in the assay with K562 [4] and in the assay on HL-60 was over 10 µM throughout.
On to `CN1Cc2cc3c(cc2-c2ccccc21)OCO3`, for which the IC50 with HT-29 [1], in the assay on A549 [2], in the assay on HepG2 [3], with K562 [4] and in the assay with HL-60 was over 10 µM in each case.
Take `CCOC(=O)CCCn1c(=O)c2cc3c(cc2c2ccccc21)OCO3`: the IC50 in assay [5] was 36 µM; in the assay on HT-29 [1] it was over 10 µM; with A549 [2], over 10 µM; with HepG2 [3], over 10 µM; in the assay with K562 [4] it was over 10 µM; with HL-60, over 10 µM.
As for `O=c1c2cc3c(cc2c2ccccc2n1CCc1ccccc1)OCO3`, the Ratio IC50 with HT-29 [6] was 3.2; with HepG2 [7] it was 5.2; in the assay on A549 [8] it was 0.56; with K562 [9] it was 10; in assay [10], 9. Further, the IC50 amounted to 7.3 µM in assay [5]; 2.3 µM with HT-29 [1]; 13 µM in the assay on A549 [2]; 1.4 µM with HepG2 [3]; 0.7 µM in the assay on K562 [4]; 0.81 µM with HL-60.
Consider `CC(C)CCn1c(=O)c2cc3c(cc2c2ccccc21)OCO3`, for which the IC50 with HT-29 [1], in the assay with A549 [2], with HepG2 [3], in the assay with K562 [4] and in the assay with HL-60 was over 10 µM each time.
Turning to `Cn1c(=O)c2cc3c(cc2c2ccccc21)OCO3`, the IC50 in the assay on HT-29 [1], with A549 [2], in the assay on HepG2 [3], with K562 [4] and with HL-60 was over 10 µM each time.
Consider `COc1cc2c(c(OC)c1OC)[C@@H](OC)O[C@@H]1CC=C3CCN(C)[C@H]3[C@H]21`, for which the 50% inhibitory concentration (IC50) in the assay with HT-29 [1], with A549 [2], in the assay on HepG2 [3], with K562 [4] and in the assay on HL-60 was over 10 µM each time.
For the compound `CCOC(=O)CCn1c(=O)c2cc3c(cc2c2ccccc21)OCO3`, the IC50 in assay [5] was over 40 µM; in the assay on HT-29 [1], over 10 µM; with A549 [2] it was over 10 µM; in the assay on HepG2 [3], over 10 µM; with K562 [4] it was over 10 µM; in the assay with HL-60, over 10 µM.
For `CO[C@@H]1C=C[C@@]23c4cc5c(cc4C(O)[N+](C)(C[C@@H]2O)[C@H]3C1)OCO5.[Cl-]` (mixture of isomers), the Ratio IC50 was found to be 3.1 in the assay on HT-29 [6]; 2.5 with HepG2 [7]; 3.4 in the assay with A549 [8]; 3.7 in the assay on K562 [9]; 4.1 in [10]. The IC50 in [5] came out at 3.7 µM; with HT-29 [1], 1.2 µM; in the assay with A549 [2] it was 1.1 µM; in the assay on HepG2 [3] it was 1.5 µM; in the assay with K562 [4], 1 µM; with HL-60, 0.91 µM.
On to `CO[C@H]1C=C[C@@]23c4cc5c(cc4CN(C)[C@@H]2C(=O)N(C)[C@H]3C1)OCO5` (relative stereo), for which the IC50 with HT-29 [1], in the assay with A549 [2], in the assay on HepG2 [3], in the assay with K562 [4] and in the assay with HL-60 was over 10 µM each time.
Consider `CO[C@@H]1C=C[C@@]23c4cc5c(cc4CN(C[C@@H]2O)[C@H]3C1)OCO5` [(+)-HAEMANTHAMINE], for which the IC50 was found to be 2.1 µM in the assay on HT-29 [1]; 2.5 µM in the assay on A549 [2]; 4.8 µM in the assay on HepG2 [3]; 2.5 µM in the assay on K562 [4]; 1.4 µM in the assay with HL-60.
Take `O[C@H]1[C@H]2c3cc4c(cc3CN3CCC(=C[C@@H]1O)[C@H]23)OCO4` [LYCORINE]: the IC50 is 4.9 µM in assay [5]; 3.2 µM in the assay on HT-29 [1]; 1.9 µM in the assay on A549 [2]; 3.7 µM with HepG2 [3]; 2.3 µM in the assay on K562 [4]; 1.6 µM with HL-60.
As for `C/C=C/C=C/C(=O)N1C[C@H](C)NC[C@H]1C` [NIGRAGILLIN], the IC50 with HT-29 [1], with A549 [2], in the assay with HepG2 [3], in the assay with K562 [4] and in the assay with HL-60 was over 10 µM throughout.
For the compound `CO[C@@H]1C=C[C@@]23c4cc5c(cc4CO[C@]2(O)CN(C)[C@H]3C1)OCO5` [TAZETTINE], the IC50 in the assay with HT-29 [1], in the assay with A549 [2], in the assay on HepG2 [3], in the assay on K562 [4] and in the assay on HL-60 was over 10 µM each time.
For the compound `c1ccc2c(c1)ncc1cc3c(cc12)OCO3` [TRISPHAERIDINE], the IC50 in the assay with HT-29 [1], in the assay with A549 [2], with HepG2 [3], in the assay with K562 [4] and in the assay with HL-60 was over 10 µM throughout.
